Data as given in ChEMBL document CHEMBL3779840, “Discovery of 2-((3-Amino-4-methylphenyl)amino)-N-(2-methyl-5-(3-(trifluoromethyl)benzamido)phenyl)-4-(methylamino)pyrimidine-5-carboxamide (CHMFL-ABL-053) as a Potent, Selective, and Orally Available BCR-ABL/SRC/p38 Kinase Inhibitor for Chronic Myeloid Leukemia” (J Med Chem, 2016).
pIC50: −log10 of the molar value. Activity calls are given as the source filed them. No cut-off for these calls is given here.

Legend:
KU812 cell line [1] = test: Induction of apoptosis in human KU812 cells assessed as increase in cleaved PARP level at 100 nM after 24 hrs by immunoblotting method; format: functional, cell-based
[2] = Antiproliferative activity against mouse BA/F3 cells assessed as cell viability after 72 hrs by CellTiter-Glo or CCK-8 assay; format: cell-based, BaF3
K562 [3] = test: Antiproliferative activity against human K562 cells assessed as cell viability after 72 hrs by CellTiter-Glo or CCK-8 assay; format: functional; details: K562, 72 h
[4] = target: Tyrosine-protein kinase ABL1 (Homo sapiens, UniProt P00519); test: Inhibition of full length recombinant human ABL1 expressed in Baculovirus expression system
In short: (§1)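 IC50 values were determined with the Invitrogen SelectScreen biochemical kinase assay.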

[5] = target: T1, Epithelial discoidin domain-containing receptor 1 (Homo sapiens, UniProt Q08345); test: Inhibition of GST-tagged human DDR1 (440 to 876 residues) expressed in Baculovirus expression system
[6] = target: Discoidin domain-containing receptor 2 (Homo sapiens, UniProt Q16832); test: Inhibition of recombinant human GST-tagged DDR2 expressed in Baculovirus expression system; in short: as §1
[7] = target: T2, Mitogen-activated protein kinase 14 (Homo sapiens, UniProt Q16539); test: Inhibition of full length recombinant GST-tagged human p38-alpha expressed in Escherichia coli; in short: as §1
[8] = target: T3, Proto-oncogene tyrosine-protein kinase Src (Homo sapiens, UniProt P12931); test: Inhibition of full length recombinant human C-terminal His-tagged SRC expressed in Baculovirus expression system; in short: as §1
MV4-11 = test: Antiproliferative activity against human MV4-11 cells assessed as cell viability after 72 hrs by CellTiter-Glo or CCK-8 assay; format: functional; details: MV4-11, 72 h
[9] = Antiproliferative activity against human MEG01 cells assessed as cell viability after 72 hrs by CellTiter-Glo or CCK-8 assay; format: functional; details: MEG-01, 72 h
[10] = target: T4, Bcr/Abl fusion protein (Homo sapiens) (UniProt P00519+P11274); test: Inhibition of BCR/ABL autophosphorylation at Y245 site in human KU812 cells at 300 nM after 1 hr by immunoblotting method; format: cell-based
In short: (§2)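 KU812, K562 and MEG-01 cells were exposed to compound at the indicated concentrations for 1 h. Whole-cell lysates were then analysed by Western blot for phosphorylated signaling proteins.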

[11] = target: T4, Bcr/Abl fusion protein (Homo sapiens); test: Inhibition of BCR/ABL in human K562 cells assessed as downregulation of Stat5 phosphorylation at […] site after 1 hr by immunoblotting method; format: cell-based; in short: as §2
[12] = target: T4, Bcr/Abl fusion protein (Homo sapiens); test: Inhibition of BCR/ABL in human MEG01 cells assessed as downregulation of Stat5 phosphorylation at […] site after 1 hr by immunoblotting method; format: cell-based; details: MEG-01; in short: as §2
[13] = target: T4, Bcr/Abl fusion protein (Homo sapiens); test: Inhibition of BCR/ABL in human KU812 cells assessed as downregulation of CrkL phosphorylation at […] site after 1 hr by immunoblotting method; format: cell-based; in short: as §2
[14] = target: T4, Bcr/Abl fusion protein (Homo sapiens); test: Inhibition of BCR/ABL in human K562 cells assessed as downregulation of ERK phosphorylation at Thr202/Tyr204 site after 1 hr by immunoblotting method; format: cell-based; in short: as §2
[15] = target: T2, Mitogen-activated protein kinase 14; test: Inhibition of P38-alpha phosphorylation in human MEG01 cells at 0.01 to 3 uM after 1 hr by immunoblotting method; format: cell-based; details: MEG-01; in short: as §2
[16] = target: T3, Proto-oncogene tyrosine-protein kinase Src; test: Inhibition of SRC phosphorylation in human K562 cells at 0.01 to 3 uM after 1 hr by immunoblotting method; format: cell-based
In short: (§3)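 Cells were treated for 1 h at the indicated concentrations. Whole-cell lysates were then analysed by Western blot for phosphorylation of signalling proteins in the BCR-ABL pathway.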

[17] = target: T3, Proto-oncogene tyrosine-protein kinase Src; test: Inhibition of SRC phosphorylation in human MEG01 cells at 0.01 to 3 uM after 1 hr by immunoblotting method; format: cell-based; details: MEG-01; in short: as §3
KU812 cell line [18] = test: Induction of cell cycle arrest in human KU812 cells assessed as accumulation at G0/G1-phase after 12 hrs by propidium iodide/RNase staining based flow cytometry; format: functional
K562 [19] = test: Induction of apoptosis in human K562 cells assessed as increase in cleaved PARP level at 100 nM after 48 hrs by immunoblotting method; format: functional, cell-based
MEG-01 = test: Induction of apoptosis in human MEG01 cells assessed as increase in cleaved caspase3 level at 100 nM after 48 hrs by immunoblotting method; format: functional, cell-based
[20] = Half life in Sprague-Dawley rat at 1 mg/kg, iv; format: ADME, organism-based; details: in vivo
[21] = Tmax in Sprague-Dawley rat at 1 mg/kg, iv; format: ADME, organism-based; details: in vivo
[22] = Cmax in Sprague-Dawley rat at 10 mg/kg, po; format: ADME, organism-based; set-up: dose 10 mg/kg, route oral; details: in vivo
[23] = AUC(0 to t) in Sprague-Dawley rat at 10 mg/kg, po; format: ADME, organism-based; details: in vivo
[24] = AUC(0 to infinity) in Sprague-Dawley rat at 10 mg/kg, po; format: ADME, organism-based; set-up: dose 10 mg/kg, time infinity, route oral; details: in vivo
[25] = Mean residence time (0 to infinity) in Sprague-Dawley rat at 10 mg/kg, po; format: ADME, organism-based; details: in vivo
Mus musculus = test: Toxicity in nu/nu mouse xenografted with K562 cells assessed as mortality at 25 and 50 mg/kg/day, qd administered through oral gavage for 16 days measured every day during compound dosing; format: organism-based; details: in vivo, 384 h
In short: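 Female nu/nu mice carrying established K562 xenografts received oral treatment once daily at 25.0 or 50.0 mg/kg/d, or vehicle, starting when tumours reached 200 to 400 mm3. There were 5 animals per group and dosing lasted 16 days. Body weight was expressed relative to initial weight (set as 100%), and mortality was recorded. Data are given as mean ± SEM.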

[26] = tested on: Mast/stem cell growth factor receptor Kit (Homo sapiens), P10721 [L576P]; test: Inhibition of partial length human KIT L576P mutant expressed in bacterial expression system assessed as residual activity at 1 uM relative to control
[27] = target: T1, Epithelial discoidin domain-containing receptor 1; test: Inhibition of partial length human wild type DDR1 expressed in bacterial expression system assessed as residual activity at 1 uM relative to control
[28] = target: Tyrosine-protein kinase HCK (Homo sapiens) (UniProt P08631); test: Inhibition of full length human wild type HCK expressed in bacterial expression system assessed as residual activity at 1 uM relative to control
[29] = tested on: Mast/stem cell growth factor receptor Kit (Homo sapiens), P10721 [V559D]; test: Inhibition of partial length human KIT V559D mutant expressed in bacterial expression system assessed as residual activity at 1 uM relative to control
[30] = target: T4, Bcr/Abl fusion protein (Homo sapiens); details: BaF3
[31] = target: Tyrosine-protein kinase Lck (Homo sapiens) (UniProt P06239); details: BaF3
[32] = target: Tyrosine-protein kinase HCK (Homo sapiens) (UniProt P08631); details: BaF3
BaF3 = details: Homo sapiens
[33] = tested on: Bcr/Abl fusion protein (Homo sapiens), P00519+P11274 [Q252H]; details: BaF3
[34] = target: T4, Bcr/Abl fusion protein (Homo sapiens); details: BaF3; remark: listed apart in the source

T4 sequence (P00519 whole entry, looked up, the tested form may be a part): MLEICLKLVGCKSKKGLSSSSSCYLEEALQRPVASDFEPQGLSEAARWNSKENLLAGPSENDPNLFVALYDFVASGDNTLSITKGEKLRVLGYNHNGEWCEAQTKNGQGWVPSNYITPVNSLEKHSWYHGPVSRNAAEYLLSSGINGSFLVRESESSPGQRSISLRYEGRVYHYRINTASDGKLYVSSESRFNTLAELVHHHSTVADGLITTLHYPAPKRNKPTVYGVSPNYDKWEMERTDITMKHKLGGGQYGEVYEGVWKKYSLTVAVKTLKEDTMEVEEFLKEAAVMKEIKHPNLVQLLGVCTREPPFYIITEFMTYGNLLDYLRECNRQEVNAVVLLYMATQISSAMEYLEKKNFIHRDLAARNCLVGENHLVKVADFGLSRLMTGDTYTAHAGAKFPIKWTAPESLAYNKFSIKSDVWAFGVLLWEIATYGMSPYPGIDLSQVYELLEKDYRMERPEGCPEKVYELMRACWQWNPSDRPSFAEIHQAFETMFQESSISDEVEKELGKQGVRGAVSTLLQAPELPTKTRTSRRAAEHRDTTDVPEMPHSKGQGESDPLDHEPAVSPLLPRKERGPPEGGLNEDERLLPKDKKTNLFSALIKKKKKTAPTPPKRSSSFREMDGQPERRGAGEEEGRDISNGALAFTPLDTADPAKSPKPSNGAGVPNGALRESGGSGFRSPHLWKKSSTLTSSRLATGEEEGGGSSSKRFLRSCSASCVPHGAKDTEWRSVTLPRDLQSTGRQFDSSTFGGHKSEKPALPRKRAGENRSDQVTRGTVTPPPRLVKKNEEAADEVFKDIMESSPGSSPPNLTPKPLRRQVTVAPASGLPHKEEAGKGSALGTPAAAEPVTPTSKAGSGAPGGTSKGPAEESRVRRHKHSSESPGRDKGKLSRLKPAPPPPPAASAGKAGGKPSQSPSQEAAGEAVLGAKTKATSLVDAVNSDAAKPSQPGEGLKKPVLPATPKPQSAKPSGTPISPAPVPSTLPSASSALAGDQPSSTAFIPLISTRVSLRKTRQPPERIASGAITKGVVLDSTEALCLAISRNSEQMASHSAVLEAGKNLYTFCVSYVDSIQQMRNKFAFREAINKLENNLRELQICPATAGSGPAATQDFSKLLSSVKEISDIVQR
T4 sequence (P11274 whole entry, looked up, the tested form may be a part): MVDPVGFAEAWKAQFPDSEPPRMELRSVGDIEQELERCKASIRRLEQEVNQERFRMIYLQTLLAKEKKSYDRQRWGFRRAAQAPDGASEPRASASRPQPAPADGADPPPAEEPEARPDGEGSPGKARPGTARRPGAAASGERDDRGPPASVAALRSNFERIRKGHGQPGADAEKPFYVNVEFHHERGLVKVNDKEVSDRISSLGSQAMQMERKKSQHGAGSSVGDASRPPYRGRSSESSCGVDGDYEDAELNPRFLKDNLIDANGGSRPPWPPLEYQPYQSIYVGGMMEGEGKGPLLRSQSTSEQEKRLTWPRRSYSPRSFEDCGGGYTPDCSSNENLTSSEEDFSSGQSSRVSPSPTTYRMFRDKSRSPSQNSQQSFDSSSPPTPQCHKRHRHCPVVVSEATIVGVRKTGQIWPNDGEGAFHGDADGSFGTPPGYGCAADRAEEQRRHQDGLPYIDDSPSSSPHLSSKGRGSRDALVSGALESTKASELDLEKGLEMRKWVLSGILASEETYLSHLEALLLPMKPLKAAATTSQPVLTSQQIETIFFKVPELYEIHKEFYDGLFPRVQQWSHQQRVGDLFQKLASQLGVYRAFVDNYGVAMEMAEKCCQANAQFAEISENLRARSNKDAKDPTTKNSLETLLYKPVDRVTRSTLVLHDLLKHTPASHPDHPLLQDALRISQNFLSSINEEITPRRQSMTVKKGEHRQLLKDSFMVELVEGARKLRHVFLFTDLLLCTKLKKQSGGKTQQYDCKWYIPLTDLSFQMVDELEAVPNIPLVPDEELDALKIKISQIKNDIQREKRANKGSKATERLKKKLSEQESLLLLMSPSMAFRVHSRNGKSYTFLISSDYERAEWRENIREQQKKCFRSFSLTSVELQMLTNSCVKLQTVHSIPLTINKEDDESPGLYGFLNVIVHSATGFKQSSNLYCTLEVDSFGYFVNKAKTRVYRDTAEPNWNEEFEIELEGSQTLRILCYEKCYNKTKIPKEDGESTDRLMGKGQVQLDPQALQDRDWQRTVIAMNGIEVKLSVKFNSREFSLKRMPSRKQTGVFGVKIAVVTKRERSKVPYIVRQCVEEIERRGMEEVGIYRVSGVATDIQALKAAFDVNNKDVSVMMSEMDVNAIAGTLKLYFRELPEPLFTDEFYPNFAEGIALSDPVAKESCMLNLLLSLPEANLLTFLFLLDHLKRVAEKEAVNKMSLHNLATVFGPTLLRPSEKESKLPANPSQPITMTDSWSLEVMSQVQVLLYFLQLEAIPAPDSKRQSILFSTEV
T3 sequence (P12931 2-536 limits assumed): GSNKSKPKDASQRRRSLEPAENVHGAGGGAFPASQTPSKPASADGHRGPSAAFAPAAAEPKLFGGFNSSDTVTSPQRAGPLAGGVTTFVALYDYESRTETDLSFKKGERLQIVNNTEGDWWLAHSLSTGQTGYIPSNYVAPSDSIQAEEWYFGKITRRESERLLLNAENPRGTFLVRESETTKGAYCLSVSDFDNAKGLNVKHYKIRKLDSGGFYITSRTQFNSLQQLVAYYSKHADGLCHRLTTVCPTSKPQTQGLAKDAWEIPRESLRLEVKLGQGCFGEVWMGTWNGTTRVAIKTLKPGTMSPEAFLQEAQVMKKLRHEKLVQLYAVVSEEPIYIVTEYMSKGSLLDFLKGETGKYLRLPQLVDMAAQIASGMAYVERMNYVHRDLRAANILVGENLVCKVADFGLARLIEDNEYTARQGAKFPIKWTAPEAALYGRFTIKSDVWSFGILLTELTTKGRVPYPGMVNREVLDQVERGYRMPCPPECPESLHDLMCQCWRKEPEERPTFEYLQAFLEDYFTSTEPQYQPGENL
T1 sequence (Q08345 whole entry, the tested form may be a part): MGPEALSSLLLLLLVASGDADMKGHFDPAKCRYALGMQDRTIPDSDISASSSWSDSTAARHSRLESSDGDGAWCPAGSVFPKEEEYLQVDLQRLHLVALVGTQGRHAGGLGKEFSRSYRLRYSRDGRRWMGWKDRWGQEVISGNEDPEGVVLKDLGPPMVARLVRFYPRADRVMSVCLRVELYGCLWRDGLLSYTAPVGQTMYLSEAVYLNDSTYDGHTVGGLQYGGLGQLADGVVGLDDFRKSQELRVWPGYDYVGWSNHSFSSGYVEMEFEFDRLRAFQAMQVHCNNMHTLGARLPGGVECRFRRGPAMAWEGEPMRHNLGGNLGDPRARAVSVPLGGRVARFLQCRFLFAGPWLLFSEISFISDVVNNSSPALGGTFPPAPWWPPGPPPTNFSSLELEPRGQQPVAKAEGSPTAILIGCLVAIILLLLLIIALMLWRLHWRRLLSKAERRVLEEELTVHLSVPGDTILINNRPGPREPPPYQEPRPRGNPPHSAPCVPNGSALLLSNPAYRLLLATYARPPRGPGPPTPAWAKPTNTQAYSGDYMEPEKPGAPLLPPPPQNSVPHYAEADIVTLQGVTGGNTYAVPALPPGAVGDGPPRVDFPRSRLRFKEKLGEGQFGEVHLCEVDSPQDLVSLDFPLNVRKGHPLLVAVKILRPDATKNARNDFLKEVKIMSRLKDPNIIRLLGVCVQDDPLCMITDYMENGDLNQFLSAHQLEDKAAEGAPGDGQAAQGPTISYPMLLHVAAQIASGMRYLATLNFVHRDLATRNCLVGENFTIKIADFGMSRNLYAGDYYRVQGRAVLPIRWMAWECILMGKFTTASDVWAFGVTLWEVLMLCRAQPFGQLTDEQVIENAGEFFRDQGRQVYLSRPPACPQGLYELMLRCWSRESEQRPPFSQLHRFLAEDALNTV
Chain of Tyrosine-protein kinase HCK (Homo sapiens) (P08631 2-526 limits assumed): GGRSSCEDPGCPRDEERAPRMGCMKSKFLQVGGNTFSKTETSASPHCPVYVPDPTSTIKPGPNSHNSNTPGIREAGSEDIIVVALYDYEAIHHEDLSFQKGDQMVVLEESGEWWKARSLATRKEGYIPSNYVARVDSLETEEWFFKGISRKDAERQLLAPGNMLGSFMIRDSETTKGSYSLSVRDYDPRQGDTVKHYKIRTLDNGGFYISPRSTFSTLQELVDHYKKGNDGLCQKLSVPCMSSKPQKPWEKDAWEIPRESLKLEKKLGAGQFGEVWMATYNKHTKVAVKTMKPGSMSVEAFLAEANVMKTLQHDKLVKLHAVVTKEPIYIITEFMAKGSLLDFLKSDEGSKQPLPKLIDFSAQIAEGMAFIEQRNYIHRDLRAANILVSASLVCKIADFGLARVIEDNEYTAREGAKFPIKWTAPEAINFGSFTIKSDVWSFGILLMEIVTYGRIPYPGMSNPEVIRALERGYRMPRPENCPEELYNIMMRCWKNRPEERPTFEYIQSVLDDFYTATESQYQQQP
T2 sequence (Q16539 whole entry): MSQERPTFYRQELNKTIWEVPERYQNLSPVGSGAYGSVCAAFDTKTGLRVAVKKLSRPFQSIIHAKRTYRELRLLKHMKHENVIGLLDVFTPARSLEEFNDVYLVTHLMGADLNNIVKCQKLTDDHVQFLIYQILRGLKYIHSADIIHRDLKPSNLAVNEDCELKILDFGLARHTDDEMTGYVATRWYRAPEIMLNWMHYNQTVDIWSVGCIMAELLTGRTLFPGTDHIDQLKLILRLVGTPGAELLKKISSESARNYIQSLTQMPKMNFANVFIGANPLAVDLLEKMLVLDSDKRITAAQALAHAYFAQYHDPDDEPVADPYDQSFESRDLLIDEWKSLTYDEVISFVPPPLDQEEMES
Chain of Tyrosine-protein kinase ABL1 (P00519 whole entry): as the sequence (P00519 whole entry, looked up, the tested form may be a part) above

In the case of `CNc1nc(Nc2ccc(C)c(N)c2)ncc1C(=O)Nc1cc(NC(=O)c2cccc(C(F)(F)F)c2)ccc1C`, the Activity (KU812 cell line [1]) was “Active”, the GI50 at 72 h [2] was greater than 10000 nM and the GI50 (K562 [3]) was 14 nM. For the same compound, the pIC50 [4] was 7.15, the pIC50 [5] was 6.53 and the pIC50 [6] was 6.34. It also gave a pIC50 [7] of 7.21, a pIC50 [8] of 7.05 and a GI50 (MV4-11) of 8000 nM. The GI50 [9] was 16 nM, the inhibition [10] was “Active” and the inhibition [11] was “Dose-dependent effect”. The inhibition [12] was “Dose-dependent effect”, the inhibition [13] was “Dose-dependent effect” and the inhibition [14] was “Dose-dependent effect”. The inhibition [15] was “Active”, the inhibition [16] was “inactive” and the inhibition [17] was “inactive”. For the same compound, the Activity (KU812 cell line [18]) was “Dose-dependent effect”, the Activity (K562 [19]) was “Active” and the Activity (MEG-01) was “Active”. For the same compound, the half-life [20] was 2.82 h, the Tmax [21] was 1.2 min and the Cmax [22] was 368 ng/mL. For the same compound, the AUC(0-t) [23] was 1720 ng·h/mL, the AUC(0-inf) [24] was 1740 ng·h/mL and the MRT inf [25] was 5.51 h. The Activity (Mus musculus) was “Non-toxic”, the Activity [26] was 0.8% and the Activity [27] was 0%. It also gave an Activity [28] of 0.7%, an Activity [29] of 1% and a GI50 [30] of 7 nM. It also gave a GI50 [31] of 600 nM, a GI50 [32] of 980 nM and a GI50 (BaF3) of 73 nM. It also gave a GI50 [33] of 140 nM and a GI50 [34] of 440 nM.
